Test results published in ChEMBL document CHEMBL2062435, “Synthesis and in vitro antibacterial activity of gemifloxacin derivatives containing a substituted benzyloxime moiety” (2012).
Converted amounts (≈) assume the structure as drawn.

Experiments:
Format in all cases: functional
Streptococcus pneumoniae [1] = experiment: Antimicrobial activity against extended spectrum beta-lactamases-producing Streptococcus pneumoniae 10-4 after 18-24 hrs by two-fold serial dilution method
Outline: (§1)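 Agar-medium twofold serial dilution against Gram-positive and Gram-negative strains; MIC taken as the lowest compound concentration giving complete inhibition of bacterial growth after incubation at 35 °C for 18-24 h.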

Staphylococcus aureus [2] = experiment: Antimicrobial activity against extended spectrum beta-lactamases-producing methicillin-resistant Staphylococcus aureus 10-15 after 18-24 hrs by two-fold serial dilution method
Outline: (§2)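 Agar twofold serial dilution MIC against clinical isolates. MIC was taken as the lowest concentration giving complete inhibition of bacterial growth after incubation at 35 °C for 18-24 h.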

Klebsiella pneumoniae [3] = experiment: Antimicrobial activity against Klebsiella pneumoniae 10-3 after 18-24 hrs by two-fold serial dilution method; outline: as §1
Escherichia coli [4] = experiment: Antimicrobial activity against Escherichia coli 10-1 after 18-24 hrs by two-fold serial dilution method; outline: as §1
Klebsiella pneumoniae [5] = experiment: Antimicrobial activity against extended spectrum beta-lactamases-producing Klebsiella pneumoniae 10-1 after 18-24 hrs by two-fold serial dilution method; outline: as §1
Streptococcus pneumoniae [6] = experiment: Antimicrobial activity against extended spectrum beta-lactamases-producing Streptococcus pneumoniae 10-1 after 18-24 hrs by two-fold serial dilution method; outline: as §1
Enterococcus faecalis [7] = experiment: Antimicrobial activity against Enterococcus faecalis 10-7 after 18-24 hrs by two-fold serial dilution method; outline: as §1
[8] = tested on: Staphylococcus epidermidis; experiment: Antimicrobial activity against extended spectrum beta-lactamases-producing methicillin-sensitive Staphylococcus epidermidis 10-15 after 18-24 hrs by two-fold serial dilution method; outline: as §1
Staphylococcus aureus [9] = experiment: Antimicrobial activity against extended spectrum beta-lactamases-producing methicillin-sensitive Staphylococcus aureus 10-14 after 18-24 hrs by two-fold serial dilution method; outline: as §1
Pseudomonas aeruginosa [10] = experiment: Antimicrobial activity against extended spectrum beta-lactamases-producing Pseudomonas aeruginosa 10-5 after 18-24 hrs by two-fold serial dilution method; outline: as §1
Escherichia coli [11] = experiment: Antimicrobial activity against extended spectrum beta-lactamases-producing Escherichia coli 10-3 after 18-24 hrs by two-fold serial dilution method; outline: as §1
[12] = tested on: Staphylococcus epidermidis; experiment: Antimicrobial activity against extended spectrum beta-lactamases-producing methicillin-sensitive Staphylococcus epidermidis 10-13 after 18-24 hrs by two-fold serial dilution method; outline: as §1
Pseudomonas aeruginosa [13] = experiment: Antimicrobial activity against extended spectrum beta-lactamases-producing Pseudomonas aeruginosa 10-18 after 18-24 hrs by two-fold serial dilution method; outline: as §1
Escherichia coli [14] = experiment: Antimicrobial activity against extended spectrum beta-lactamases-producing Escherichia coli 10-2 after 18-24 hrs by two-fold serial dilution method; outline: as §1
Enterococcus faecium [15] = experiment: Antimicrobial activity against Enterococcus faecium 10-5 after 18-24 hrs by two-fold serial dilution method; outline: as §1
[16] = tested on: Staphylococcus epidermidis; experiment: Antimicrobial activity against extended spectrum beta-lactamases-producing methicillin-sensitive Staphylococcus epidermidis 10-11 after 18-24 hrs by two-fold serial dilution method; outline: as §1
Staphylococcus aureus [17] = experiment: Antimicrobial activity against methicillin-resistant Staphylococcus aureus clinical isolate after 18-24 hrs by two-fold serial dilution method; outline: as §2
Escherichia coli [18] = experiment: Antimicrobial activity against extended spectrum beta-lactamases-producing Escherichia coli 10-4 after 18-24 hrs by two-fold serial dilution method; outline: as §1
Pseudomonas aeruginosa [19] = experiment: Antimicrobial activity against extended spectrum beta-lactamases-producing Pseudomonas aeruginosa 10-15 after 18-24 hrs by two-fold serial dilution method; outline: as §1
Klebsiella pneumoniae [20] = experiment: Antimicrobial activity against extended spectrum beta-lactamases-producing Klebsiella pneumoniae 10-3 after 18-24 hrs by two-fold serial dilution method; outline: as §1
[21] = tested on: Staphylococcus epidermidis; experiment: Antimicrobial activity against extended spectrum beta-lactamases-producing methicillin-resistant Staphylococcus epidermidis 10-10 after 18-24 hrs by two-fold serial dilution method; outline: as §2
Pseudomonas aeruginosa [22] = experiment: Antimicrobial activity against extended spectrum beta-lactamases-producing Pseudomonas aeruginosa 10-20 after 18-24 hrs by two-fold serial dilution method; outline: as §1
Klebsiella pneumoniae [23] = experiment: Antimicrobial activity against Klebsiella pneumoniae 10-2 after 18-24 hrs by two-fold serial dilution method; outline: as §1
[24] = tested on: Staphylococcus epidermidis; experiment: Antimicrobial activity against methicillin-resistant Staphylococcus epidermidis clinical isolate after 18-24 hrs by two-fold serial dilution method
Pseudomonas aeruginosa [25] = experiment: Antimicrobial activity against Pseudomonas aeruginosa 10-12 after 18-24 hrs by two-fold serial dilution method; outline: as §1
[26] = tested on: Staphylococcus epidermidis; experiment: Antimicrobial activity against extended spectrum beta-lactamases-producing methicillin-resistant Staphylococcus epidermidis 10-13 after 18-24 hrs by two-fold serial dilution method; outline: as §2
Klebsiella pneumoniae [27] = experiment: Antimicrobial activity against Klebsiella pneumoniae 10-4 after 18-24 hrs by two-fold serial dilution method; outline: as §1
Klebsiella pneumoniae [28] = experiment: Antimicrobial activity against extended spectrum beta-lactamases-producing Klebsiella pneumoniae 10-2 after 18-24 hrs by two-fold serial dilution method; outline: as §1
Pseudomonas aeruginosa [29] = experiment: Antimicrobial activity against extended spectrum beta-lactamases-producing Pseudomonas aeruginosa 10-9 after 18-24 hrs by two-fold serial dilution method; outline: as §1
Staphylococcus aureus [30] = experiment: Antimicrobial activity against extended spectrum beta-lactamases-producing methicillin-resistant Staphylococcus aureus 10-11 after 18-24 hrs by two-fold serial dilution method; outline: as §2
Enterococcus faecalis [31] = experiment: Antimicrobial activity against Enterococcus faecalis 10-6 after 18-24 hrs by two-fold serial dilution method; outline: as §1
Escherichia coli [32] = experiment: Antimicrobial activity against Escherichia coli 10-3 after 18-24 hrs by two-fold serial dilution method; outline: as §1
Staphylococcus aureus [33] = experiment: Antimicrobial activity against Staphylococcus aureus ATCC […] after 18-24 hrs by two-fold serial dilution method; outline: as §1
Staphylococcus aureus [34] = experiment: Antimicrobial activity against extended spectrum beta-lactamases-producing methicillin-sensitive Staphylococcus aureus 10-13 after 18-24 hrs by two-fold serial dilution method; outline: as §1
Enterococcus faecium [35] = experiment: Antimicrobial activity against Enterococcus faecium 10-9 after 18-24 hrs by two-fold serial dilution method; outline: as §1
Enterococcus faecalis [36] = experiment: Antimicrobial activity against Enterococcus faecalis 10-5 after 18-24 hrs by two-fold serial dilution method; outline: as §1
Escherichia coli [37] = experiment: Antimicrobial activity against Escherichia coli ATCC 25922 after 18-24 hrs by two-fold serial dilution method; outline: as §1
Escherichia coli [38] = experiment: Antimicrobial activity against Escherichia coli 10-2 after 18-24 hrs by two-fold serial dilution method; outline: as §1

CO/N=C1\CN(c2nc3c(cc2F)c(=O)c(C(=O)O)cn3C2CC2)CC1CN (stereo not given) [GEMIFLOXACIN]
MIC (Streptococcus pneumoniae [1]): 2 µg/mL (≈ 5.14 µM) | MIC (Staphylococcus aureus [2]): 1 µg/mL (≈ 2.57 µM) | MIC (Klebsiella pneumoniae [3]): 8 µg/mL (≈ 20.5 µM) | MIC (Escherichia coli [4]): 8 µg/mL (≈ 20.5 µM) | MIC (Klebsiella pneumoniae [5]): 16 µg/mL (≈ 41.1 µM) | MIC (Streptococcus pneumoniae [6]): 2 µg/mL (≈ 5.14 µM) | MIC (Enterococcus faecalis [7]): 2 µg/mL (≈ 5.14 µM) | MIC [8]: 16 µg/mL (≈ 41.1 µM) | MIC (Staphylococcus aureus [9]): 0.06 µg/mL (≈ 0.154 µM) | MIC (Pseudomonas aeruginosa [10]): 0.5 µg/mL (≈ 1.28 µM) | MIC (Escherichia coli [11]): 2 µg/mL (≈ 5.14 µM) | MIC [12]: 1 µg/mL (≈ 2.57 µM) | MIC (Pseudomonas aeruginosa [13]): 2 µg/mL (≈ 5.14 µM) | MIC (Escherichia coli [14]): 16 µg/mL (≈ 41.1 µM) | MIC (Enterococcus faecium [15]): 8 µg/mL (≈ 20.5 µM) | MIC [16]: 16 µg/mL (≈ 41.1 µM) | MIC50 (Staphylococcus aureus [17]): 2 µg/mL (≈ 5.14 µM) | MIC90 (Staphylococcus aureus [17]): 8 µg/mL (≈ 20.5 µM) | MIC (Escherichia coli [18]): 8 µg/mL (≈ 20.5 µM) | MIC (Pseudomonas aeruginosa [19]): 1 µg/mL (≈ 2.57 µM) | MIC (Klebsiella pneumoniae [20]): 16 µg/mL (≈ 41.1 µM) | MIC [21]: 2 µg/mL (≈ 5.14 µM) | MIC (Pseudomonas aeruginosa [22]): 0.5 µg/mL (≈ 1.28 µM) | MIC (Klebsiella pneumoniae [23]): 0.5 µg/mL (≈ 1.28 µM) | MIC50 [24]: 0.25 µg/mL (≈ 0.642 µM) | MIC90 [24]: 8 µg/mL (≈ 20.5 µM) | MIC (Pseudomonas aeruginosa [25]): 0.03 µg/mL (≈ 0.077 µM) | MIC [26]: 0.5 µg/mL (≈ 1.28 µM) | MIC (Klebsiella pneumoniae [27]): 32 µg/mL (≈ 82.2 µM) | MIC (Klebsiella pneumoniae [28]): 16 µg/mL (≈ 41.1 µM) | MIC (Pseudomonas aeruginosa [29]): 0.5 µg/mL (≈ 1.28 µM) | MIC (Staphylococcus aureus [30]): 4 µg/mL (≈ 10.3 µM) | MIC (Enterococcus faecalis [31]): 8 µg/mL (≈ 20.5 µM) | MIC (Escherichia coli [32]): 0.5 µg/mL (≈ 1.28 µM) | MIC (Staphylococcus aureus [33]): 0.06 µg/mL (≈ 0.154 µM) | MIC (Staphylococcus aureus [34]): 0.25 µg/mL (≈ 0.642 µM) | MIC (Enterococcus faecium [35]): 8 µg/mL (≈ 20.5 µM) | MIC (Enterococcus faecalis [36]): 1 µg/mL (≈ 2.57 µM) | MIC (Escherichia coli [37]): 0.03 µg/mL (≈ 0.077 µM) | MIC (Escherichia coli [38]): 0.5 µg/mL (≈ 1.28 µM)
